Published values from different studies.
Protocols differ between the studies behind these lines. pKi: −log10 of the molar value.
ADORA2B: Adenosine receptor A2b (ADORA2B, Homo sapiens, UniProt P29275)
HTR4: 5-hydroxytryptamine receptor 4 (HTR4, Homo sapiens, UniProt Q13639)
MMP13: Collagenase 3 (MMP13, Homo sapiens, UniProt P45452)

`CCCCn1c(=O)c2[nH]c(C34CC5CC(CC3C5)C4)nc2n(CCCO)c1=O` has a pKi of 7.31 (ADORA2B; ligand displacement; radioligand; cell membranes).
`CCCCN1CCC(COC(=O)c2ccc(N)c(OCF)c2)CC1` has a pKi of 9.10 (HTR4; ligand displacement; radioligand).
`Nc1ncnc2c1ncn2[C@@H]1O[C@H](COP(=O)(O)OP(=O)(O)O)[C@@H](O)[C@H]1O` has a pKi of ~5.70 (nod (Drosophila melanogaster, UniProt P18105); enzyme activity; inhibitor).
For `COc1ccc(CCCn2ncc3c2nc(N)n2nc(-c4ccco4)nc32)cc1`, the pKi was 6.12 (Adenosine receptor A1 (Mus musculus, UniProt Q60612); ligand displacement; radioligand; cell membranes).
`COC(=O)c1ccc(CSc2nc3c(c(=O)[nH]2)CCC3)cc1` has a pKi of 5.82 (MMP13; enzyme activity; inhibitor).
The pKi of `C=CCN1CCCn2c1nc1c2c(=O)n(C)c(=O)n1C` is reported as < 5.00 (ADORA2B; ligand displacement; radioligand; cell membranes).
With `Oc1nc(SCc2ccc(Cl)cc2)nc2c1CCC2` the pKi was 5.48 (MMP13; enzyme activity; inhibitor).
`N=C(N)N1CCC[C@H]1c1nc(-c2ccc(CCC3CCCCC3)c(C(F)(F)F)c2)no1` gave a pKi of 6.96 (Sphingosine kinase 2 (Sphk2, Mus musculus, UniProt Q9JIA7); enzyme activity; inhibitor).
`C[C@]12CCC(=O)C=C1CC[C@@H]1[C@@H]2[C@@H](O)C[C@@]2(C)[C@H]1CC[C@]2(O)C(=O)CO` gave a pKi of 5.36 (G-protein coupled estrogen receptor 1 (GPER1, Homo sapiens, UniProt Q99527); ligand displacement; radioligand).
`CCCCCCCCCCCCCC#CC(=O)O` has a pKi of 5.32 (Fatty acid synthase (Plasmodium falciparum, UniProt Q965D7); enzyme activity; inhibitor).
The pKi of `CC(C)N1CCCn2c1nc1c2c(=O)n(C)c(=O)n1C` is reported as < 5.00 (ADORA2B; ligand displacement; radioligand; cell membranes).
The pKi of `Cc1c(-c2ccccc2)oc2c(C(=O)OCCN3CCCCC3)cccc2c1=O` is reported as < 5.00 (HTR4; cell-free assay; radioligand; cell membranes).
For `CCCCN1CCCn2c1nc1c2c(=O)n(C)c(=O)n1C`, the pKi was < 5.00 (ADORA2B; ligand displacement; radioligand; cell membranes).
`OC[C@@]12C[C@@H]1[C@@H](n1cnc3c(NC(C4CCCC4)C4CCCC4)nc(Cl)cc31)[C@H](O)[C@@H]2O` gave a pKi of 5.33 (Beta-3 adrenergic receptor (ADRB3, Homo sapiens, UniProt P13945); cell-free assay; radioligand).
With `CCCC(C)N1CCCn2c1nc1c2c(=O)n(C)c(=O)n1C` (stereo not shown) the pKi was < 5.00 (ADORA2B; ligand displacement; radioligand; cell membranes).
For `C[C@H]1CN(C2COC2)CCN1c1ccc(Nc2cc(-c3ccnc(N4CCn5c(cc6c5CC(C)(C)C6)C4=O)c3CO)cn(C)c2=O)nc1`, the pKi was 5.71 (Solute carrier organic anion transporter family member 1B1 (SLCO1B1, Homo sapiens, UniProt Q9Y6L6); transporter uptake; inhibitor; HEK293).
